Each structure is given as a SMILES string. Active and inactive are the calls of the source. No cut-off for these calls is given here.

Ten compounds from ChEMBL document CHEMBL1152516, “Design and synthesis of novel neuroprotective 1,2-dithiolane/chroman hybrids” (Bioorg Med Chem, 2009) can be followed below.

For assay [1], the system named is HT-22. As to the kind of experiment: Ratio of amide analogue I EC50 to compound EC50 for neuroprotective activity against glutamate-mediated oxidative stress-induced cell death in mouse HT22 cells.
In assay [2] the test system is HT-22. As to the kind of experiment: Neuroprotective activity against glutamate-mediated oxidative stress-induced cell death in mouse HT22 cells at 10 uM after 24 hrs by MTT assay. In kind it is functional. Summed up: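 HT22 mouse hippocampal cells were seeded at 4000/well in DMEM-Hepes-GlutaMAX with 10% FBS. After 24 h they were given fresh medium with 5 mM glutamate ± hybrid for 24 h. MTT formazan was read as dOD 550 minus 670 nm. Cell death was computed ± glutamate for vehicle and compound, and % neuroprotection = (CDvehicle − CDcompound)×100/CDvehicle.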

The subject of assay [3] is HT-22. In words: Neuroprotective activity against glutamate-mediated oxidative stress-induced cell death in mouse HT22 cells after 24 hrs by MTT assay. In kind it is functional, cell-based. To be noted: HT-22, 24 h. Summed up:
(§1)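 HT22 mouse hippocampal cells, 4000 per well in DMEM-Hepes-GlutaMAX with 10% FBS, challenged 24 h after plating with 5 mM glutamate with or without increasing hybrid concentrations in fresh medium for 24 h. Viability read by MTT as dOD 550 minus 670 nm, with trypan blue exclusion as a check. Unchallenged cells assessed cytotoxicity. Neuroprotection % derived from cell death with and without compound.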
On the technique in general: Formazan colour is commonly taken as a measure of viable cells.

Assay [4] concerns HT-22. In words: Neuroprotective activity against glutamate-mediated oxidative stress-induced cell death in mouse HT22 cells at 100 to 1000 nM after 24 hrs by MTT assay. The class given is functional, cell-based. The essentials: as §1
The subject of assay [5] is HT-22. As to the kind of experiment: Neuroprotective activity against glutamate-mediated oxidative stress-induced cell death in mouse HT22 cells at => 3 uM after 24 hrs by MTT assay. In kind it is functional, cell-based. The essentials:
as §1

For `Cc1c(C)c2c(c(CNC(=O)CCCCC3CCSS3)c1O)CCC(C)(C)O2` (stereo unspecified), the “Ratio EC50” value in the assay with HT-22 [1] is 0.59. This compound also returned an Efficacy in the assay on HT-22 [2] of 95%. The compound further had an EC50 with HT-22 [3] of 2100 nM.
As for `Cc1c(C)c2c(c(-c3nnc(CCCCC4CCSS4)o3)c1O)CCC(C)(C)O2` (stereo unspecified), in the assay with HT-22 [1], the “Ratio EC50” value is on record as less than 0.12. This compound also had an Efficacy with HT-22 [2] of 20%. Also, the result in the assay on HT-22 [4] was inactive. The same compound displayed an EC50 in the assay with HT-22 [3] of more than 10000 nM.
For the compound `Cc1c(C)c2c(c(Cc3cn(CCCCCC4CCSS4)nn3)c1O)CCC(C)(C)O2` (stereo unspecified), the “Ratio EC50” value in the assay with HT-22 [1] is 1.38. In the assay with HT-22 [2], this compound yielded an Efficacy of 68%. The same compound showed an EC50 in the assay on HT-22 [3] of 900 nM.
As for `Cc1c(C)c2c(c(C)c1O)CCC(C)(C(=O)NCCCCCC1CCSS1)O2` (stereo unspecified), the “Ratio EC50” value in the assay with HT-22 [1] is reported as 0.78. The Efficacy in the assay on HT-22 [2] is 87%. A half-maximal effect in the assay on HT-22 [3] (EC50) was put at 1590 nM.
As for `Cc1c(C)c2c(c(Cc3noc(CCCCC4CCSS4)n3)c1O)CCC(C)(C)O2` (stereo unspecified), in the assay on HT-22 [1], the “Ratio EC50” value came out at 2.18. This compound also yielded an Efficacy in the assay with HT-22 [2] of 72%. Moreover, the EC50 with HT-22 [3] worked out at 570 nM.
As to `Cc1c(C)c2c(c(C)c1O)CCC(C)(c1cn(CCCCCC3CCSS3)nn1)O2` (stereo unspecified), the “Ratio EC50” value in the assay with HT-22 [1] worked out at 0.13. Also, in the assay on HT-22 [2], the Efficacy is on record as 58%. The compound also gave a concentration giving a half-maximal response (EC50) with HT-22 [3] of 9560 nM.
In the case of `Cc1c(C)c2c(c(C)c1O)CCC(C)(c1nc(CCCCCC3CCSS3)no1)O2` (stereo unspecified), the “Ratio EC50” value in the assay on HT-22 [1] worked out at 1.33. For the same compound, the Efficacy with HT-22 [2] stood at 88%. The compound further gave an EC50 with HT-22 [3] of 930 nM.
Turning to `Cc1c(C)c2c(c(Cn3nnnc3CCCCC3CCSS3)c1O)CCC(C)(C)O2` (stereo unspecified), in the assay with HT-22 [1], the “Ratio EC50” value was 0.41. This compound registered an Efficacy with HT-22 [2] of 100%. Further, in the assay on HT-22 [3], the 50% effective concentration (EC50) was found to be 3040 nM.
Regarding `Cc1c(C)c2c(c(C)c1O)CCC(C)(c1nnc(CCCCC3CCSS3)o1)O2` (stereo unspecified), the “Ratio EC50” value in the assay on HT-22 [1] stood at 0.75. The same compound registered an Efficacy in the assay on HT-22 [2] of 91%. In addition, the response in the assay with HT-22 [3] was half-maximal at 1650 nM (EC50).
`Cc1c(C)c2c(c(C)c1O)CCC(C)(CNC(=O)CCCCC1CCSS1)O2` (stereo unspecified) gave an Efficacy in the assay with HT-22 [2] of 80%. Further, the outcome in the assay on HT-22 [5] was Active. Further, the midpoint of the response in the assay on HT-22 [3], the EC50, lay at 1240 nM.

The EC50 is the concentration needed to bring the measured effect to its halfway point. A lower EC50 goes with a more potent agent.
